Bioassay records: PubChem BioAssay, several laboratories
Hits are enriched below; roughly 2.9% of the tested compounds scored in any of these assays.
UBC13 inh = UBC13 polyubiquitin chain formation inhibitors, primary screen, biochemical, TR-FRET, uHTS; inhibition, % at 20 µM; hit rate 0.47% among 330,000; AID 485273, 2010; Ubiquitin-conjugating enzyme E2 N (Homo sapiens), P61088; in the data active means inhibition above about 45%, passing the limit was not always enough; inconclusive means no clear call, values can overlap the other calls
MEKK2 WT-MEK5 = modulators of MEK5 binding to wildtype MEKK2, primary screen, biochemical, multiplex bead flow cytometry, Alexa488-MEK5; Mitogen-activated protein kinase kinase kinase 2 (Homo sapiens), Q9Y2U5; Alexa488-MEK5 binding to MEKK2 WT; actives lie on both sides; binding response (% of control), % at 10 µM; hit rate 1.1% among 290,000; in the data active means binding response below about 67% or above about 130%; inconclusive means no clear call, values can overlap the other calls; inactive means in between
Apaf1 inhib = inhibitors of human Apaf-1 apoptosome, primary screen, biochemical, DEVD-Rh110 fluorescence, uHTS; inhibition, % at 20 µM; reconstituted apoptosome caspase-3 activity; hit rate 0.71% among 330,000; active means inhibition of at least 40% at 20 µM
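Material: reconstituted apoptosome with Apaf-1, cytochrome c, caspase-9, procaspase-3, dATP; medium: pH 7.5 Hepes buffer with CHAPS, BSA, DTT; also added: cytochrome c and DEVD-Rh110 substrate; timing: 30 min plus 50 min, RT; signal: Rh110 fluorescence intensity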
MEKK3 PB1 HTS = modulators of MEKK3-MEK5 PB1 binding, primary screen, biochemical, wildtype MEKK3, multiplex bead flow cytometry, Alexa488-MEK5. binding response (% of control), % at 10 µM. bead-based flow cytometry, Alexa488-MEK5 binding to MEKK3; actives lie on both sides; 0 = blocked by unlabeled MEK5, 100 = vehicle. Mitogen-activated protein kinase kinase kinase 3 (Homo sapiens), Q99759. hit rate 1.4% among 290,000;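 active means binding response more than 3 SD above or below the average of its plate-row segment, actives on both sides; inconclusive means wells at one plate position flagged as instrument error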;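 further: Alexa488 bead fluorescence after subtracting the streptavidin-only scavenger bead signal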
Target sequence (Q99759 whole entry, looked up): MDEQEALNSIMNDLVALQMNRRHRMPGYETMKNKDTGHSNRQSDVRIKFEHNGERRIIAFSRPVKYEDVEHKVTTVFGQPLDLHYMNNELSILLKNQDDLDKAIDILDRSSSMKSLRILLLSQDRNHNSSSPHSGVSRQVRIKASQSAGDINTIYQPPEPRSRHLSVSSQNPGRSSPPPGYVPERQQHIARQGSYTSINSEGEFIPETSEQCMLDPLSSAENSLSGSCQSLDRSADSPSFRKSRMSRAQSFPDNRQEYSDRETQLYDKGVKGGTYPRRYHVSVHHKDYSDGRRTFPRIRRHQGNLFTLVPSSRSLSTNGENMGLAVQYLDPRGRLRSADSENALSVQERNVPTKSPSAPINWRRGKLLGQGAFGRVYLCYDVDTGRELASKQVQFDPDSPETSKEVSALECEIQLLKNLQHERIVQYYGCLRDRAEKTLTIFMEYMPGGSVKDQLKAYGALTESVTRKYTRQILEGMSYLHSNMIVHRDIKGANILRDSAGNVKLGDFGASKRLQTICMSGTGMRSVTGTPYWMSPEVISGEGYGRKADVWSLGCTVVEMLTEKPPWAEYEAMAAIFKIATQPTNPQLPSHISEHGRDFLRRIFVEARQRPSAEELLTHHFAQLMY
MEKK2 mut-MEK5 = MEK5 binding signal on mutant MEKK2 PB1, primary screen, biochemical, multiplex bead flow cytometry, Alexa488-MEK5; hit rate 0.35% among 290,000; AID 1530, 2009; percent response, % at 10 µM; Alexa488-MEK5 binding to MEKK2 mutant; in the data active means percent response above about 24%, passing the limit was not always enough
MEKK2wt confirm = modulators of MEK5 binding to wildtype MEKK2, confirmation, biochemical, single concentration, multiplex bead flow cytometry; shares compounds with MEKK3 PB1 HTS; Alexa488-MEK5 binding to MEKK2 WT; actives lie on both sides; binding response (% of control), % at 10 µM; hit rate 2.4% among 5,900; AID 1892, 2009; in the data active means binding response below about 16% or above about 210%; inactive means in between
MEKK2mut-MEK5 = mutant MEKK2 PB1-MEK5 binding signal retest – biochemical, single concentration, multiplex bead flow cytometry, confirmation; shares compounds with MEKK3 PB1 HTS; Alexa488-MEK5 binding to MEKK2 mutant; percent response, % at 10 µM; hit rate 2% among 5,900; in the data active means percent response mostly above about 71%, no sharp cut-off; inactive means mostly below about 38%;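 further: higher means compound restores mutant binding toward wildtype level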
MEKK3-MEK5 inh = MEKK3 wild-type PB1 binding to MEK5, inhibitors, confirmation, biochemical, bead multiplex flow cytometry, single concentration, wildtype; Alexa488-MEK5 binding to MEKK3; active compounds read low; AID 1894, 2009; hit rate 1.8% among 5,900; shares compounds with MEKK3 PB1 HTS; binding response (% of control), % at 10 µM;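 active means binding response below 72% of control, or above a set upper limit, though filed actives all read lower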;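 further: lower values mean stronger disruption of MEK5 binding to MEKK3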
Large screens that a line does not name were inactive (follow-up assays come after a bar, where shown); [ ] = remark or other dose.

Cc1cccc(-c2nc(NCCCN3CCOCC3)c3ccccc3n2)c1	none
Cc1[nH]c2ccccc2c1C(Nc1nccs1)c1ccncc1 (stereo not given)	MEKK3 PB1 HTS 138 | MEKK2wt confirm inactive | MEKK2mut-MEK5 inactive | MEKK3-MEK5 inh inactive
CCn1c(C)c(C2=CCN(S(=O)(=O)c3ccc(C)cc3)CC2)c2ccccc21	MEKK2 WT-MEK5 6.0[inhibitor] | MEKK2wt confirm inactive | MEKK2mut-MEK5 inactive | MEKK3-MEK5 inh inactive
CC1=C(Nc2ccc(C(=O)O)cc2)C(=O)c2ccccc2C1=O	none
O=C(Nc1nnc(-c2ccncc2)o1)c1cccc(N2C(=O)CCC2=O)c1	none
COc1ccc(OCC(=O)N/N=C2\CCCCc3ccccc32)cc1	none
COc1ccc(Cc2nnc3n2N=C(c2cc4ccccc4o2)CS3)cc1OC	none
CCOc1ccc2ncc(C(=O)c3ccc(OC)cc3)c(N3CCN(CC)CC3)c2c1	MEKK2 WT-MEK5 499.0 | MEKK2wt confirm inactive | MEKK2mut-MEK5 inactive | MEKK3-MEK5 inh inactive
COc1ccc(C)cc1NC(=O)CC(NC(C)=O)c1ccccc1 (stereo not given)	MEKK3 PB1 HTS 135 | MEKK2wt confirm inactive | MEKK2mut-MEK5 inactive | MEKK3-MEK5 inh inactive
CN(C)CCNc1ncnc2c1sc1nc(N3CCOCC3)c3c(c12)CC(C)(C)SC3	MEKK2 WT-MEK5 141.0 | MEKK2wt confirm inactive | MEKK2mut-MEK5 inactive | MEKK3-MEK5 inh inactive
COCc1[nH]nc2c1C1(C(=O)N(C)c3ccccc31)C(C#N)=C(N)O2 (stereo not given)	MEKK3 PB1 HTS 79.0[inhibitor] | MEKK2wt confirm inactive | MEKK2mut-MEK5 inactive | MEKK3-MEK5 inh inactive
CCOc1cccc2sc(N(CCCN(C)C)C(=O)c3ccc(S(=O)(=O)N(C)CC4CCCO4)cc3)nc12 (stereo not given)	none
COc1ccccc1-c1nc2ccccc2nc1-c1ccccc1OC	none
CCCNC(=O)OC[C@H]1O[C@H](CCO/N=C/C[C@@H]2C=C[C@H](OC(C)=O)[C@@H](COC(C)=O)O2)C=C[C@@H]1Oc1ccc(OC)cc1	none
O=C(NCC(=O)N(c1ccc(F)cc1)C(C(=O)NC1CCCC1)c1cccnc1)c1cccs1 (stereo not given)	none
O=C(NNc1cc(Cl)ccc1Cl)c1cccs1	MEKK3 PB1 HTS 130.0 | MEKK2wt confirm inactive | MEKK2mut-MEK5 inactive | MEKK3-MEK5 inh inactive
Cc1ccccc1OCCNC(=O)CNC(=O)c1ccccc1O	MEKK3 PB1 HTS 79[inhibitor] | MEKK2wt confirm inactive | MEKK2mut-MEK5 inactive | MEKK3-MEK5 inh inactive
Cn1c2ccccc2c2nnc(SCC(=O)NCc3ccoc3)nc21	none
Cc1ccccc1OCCn1cnc2cc([N+](=O)[O-])ccc2c1=O	none
COc1cc2c(C(=O)OCCN(C)C)c(CSc3ccccc3)n(C)c2cc1Br	MEKK2 WT-MEK5 146 | MEKK2wt confirm inactive | MEKK2mut-MEK5 inactive | MEKK3-MEK5 inh inactive
O=C(NC1CC1)C1CCN(S(=O)(=O)c2ccc(Cl)c([N+](=O)[O-])c2)CC1	none (no result: MEKK2 WT-MEK5, MEKK3 PB1 HTS, MEKK2 mut-MEK5)
CCOC(=O)N1CCN(C(=O)CN(c2ccccc2OC)S(=O)(=O)c2ccc(C)cc2)CC1	MEKK2 WT-MEK5 18[inhibitor], MEKK3 PB1 HTS 12[inhibitor] | MEKK2wt confirm inactive | MEKK2mut-MEK5 inactive | MEKK3-MEK5 inh inactive
Cc1ccc2sc(N(CCCN(C)C)C(=O)c3ccc(Br)s3)nc2c1C	MEKK2 WT-MEK5 479, MEKK3 PB1 HTS 140, MEKK2 mut-MEK5 218 | MEKK2wt confirm inactive | MEKK2mut-MEK5 inactive | MEKK3-MEK5 inh inactive
Cc1nc2ccccn2c1C(=O)N=Nc1c(O)[nH]c2ccccc12	MEKK3 PB1 HTS 139 | MEKK2wt confirm inactive | MEKK2mut-MEK5 inactive | MEKK3-MEK5 inh inactive
O=C(c1cccc(C(=O)N2CCN(c3ncccn3)CC2)c1)N1CCN(c2ncccn2)CC1	none (no result: MEKK2 WT-MEK5, MEKK3 PB1 HTS, MEKK2 mut-MEK5)
O=C(NC1CC2CCCC(C1)N2C(=O)Nc1ccc(Cl)c(C(F)(F)F)c1)C1CC1 (stereo not given)	none
COCCN1C(=O)/C(=C/c2ccc(N3CCCC3)cc2)SC1=S	MEKK2 WT-MEK5 59.0[inhibitor] | MEKK2wt confirm inactive | MEKK2mut-MEK5 inactive | MEKK3-MEK5 inh inactive
COc1ccccc1NC(=O)Cn1c([N+](=O)[O-])cnc1C	none
O=C(CCSCc1cccc(Cl)c1)NCCc1ccccc1	MEKK3 PB1 HTS 134.0 | MEKK2wt confirm inactive | MEKK2mut-MEK5 inactive | MEKK3-MEK5 inh inactive
Cc1ccc(-n2cc(CN(C)CCc3cn[nH]c3)c(-c3cccc(C)c3)n2)cc1	MEKK2 WT-MEK5 158 | MEKK2wt confirm inactive | MEKK2mut-MEK5 inactive | MEKK3-MEK5 inh inactive
CCN(CC)C(=O)C[n+]1cccc(C(N)=O)c1	none
CC1=CC2=NC(=O)CC(C)(C(=O)N(CC(=O)NC3CCCC3)c3cc(C)cc(C)c3)N2C=C1 (stereo not given)	MEKK3 PB1 HTS 150 | MEKK2wt confirm inactive | MEKK2mut-MEK5 inactive | MEKK3-MEK5 inh inactive
CCc1ccc(CNC(=O)C2CC(=O)N(C3CCCC3)C2)cc1 (stereo not given)	none
Brc1ccc(CNc2cc3c(cc2Br)OCCO3)cc1	none
COCCCNCCCCOc1ccc(OCc2ccccc2)cc1	none
CCN(CC(=O)Nc1ccc(OC)c(Cl)c1)CC(=O)NC(C)C	none
Cc1ccc(C)c2[nH]c(=O)c(CN(CCN3CCCC3)C(=O)Nc3cccc(Cl)c3)cc12	MEKK2 WT-MEK5 153.0, MEKK2 mut-MEK5 41.0 | MEKK2wt confirm inactive | MEKK2mut-MEK5 inactive | MEKK3-MEK5 inh inactive
COc1ccc(/C=C/C(=O)NCCCN2CCOCC2)cc1	none (no result: UBC13 inh, Apaf1 inhib)
COc1cc(C(=O)Nc2ccc(NC(=O)c3ccccc3Cl)nc2)cc(OC)c1OC	none
Cc1ccc2[nH]c3c(=O)n(N)c(C)nc3c2c1	none
O=C(Nc1ccc(F)cc1)C1C(c2ccccc2)C1(Cl)Cl (stereo not given)	none
C=CCc1cccc(/C=N/NC(=O)CCCNc2ccc(C)cc2)c1O	MEKK2 WT-MEK5 248.0, MEKK2 mut-MEK5 89.0 (no result: UBC13 inh, Apaf1 inhib) | MEKK2wt confirm inactive | MEKK2mut-MEK5 inactive | MEKK3-MEK5 inh inactive
